Laboratory results reported in ChEMBL document CHEMBL3758117, “Discovery of indeno[1,2-b]quinoxaline derivatives as potential anticancer agents” (Eur J Med Chem, 2016).
The source made the active and inactive calls. The calls are words filed in the database; no cut-off is given here.

Columns and labels:
[1] = Antiproliferative activity against human HuH7 cells after 72 hrs by XTT assay; assay type: functional, cell-based; details: Huh-7, 72 h
Procedure, shortened: (§1)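 Cells kept as monolayers in DMEM with 10% FBS, penicillin, streptomycin and amphotericin at 37°C, 5% CO2. Seeded at 5 x 10³ cells/well and exposed to compound for 72 h in medium with 10% FBS. XTT plus electron-coupling reagent added, 4 h at 37°C, absorbance read at 492 nm. Percent of control growth uses mean absorbance (n = 3). The 50% value is taken from the linear portion of the curve.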

[2] = target: DNA topoisomerase 2-alpha (Homo sapiens) (UniProt P11388); assay: Inhibition of human DNA topoisomerase 2-mediated relaxation of supercoiled pBR322 DNA at 100 uM after 30 mins by ethidium bromide staining based agarose gel electrophoresis
Sequence of DNA topoisomerase 2-alpha (Homo sapiens) (P11388 whole entry): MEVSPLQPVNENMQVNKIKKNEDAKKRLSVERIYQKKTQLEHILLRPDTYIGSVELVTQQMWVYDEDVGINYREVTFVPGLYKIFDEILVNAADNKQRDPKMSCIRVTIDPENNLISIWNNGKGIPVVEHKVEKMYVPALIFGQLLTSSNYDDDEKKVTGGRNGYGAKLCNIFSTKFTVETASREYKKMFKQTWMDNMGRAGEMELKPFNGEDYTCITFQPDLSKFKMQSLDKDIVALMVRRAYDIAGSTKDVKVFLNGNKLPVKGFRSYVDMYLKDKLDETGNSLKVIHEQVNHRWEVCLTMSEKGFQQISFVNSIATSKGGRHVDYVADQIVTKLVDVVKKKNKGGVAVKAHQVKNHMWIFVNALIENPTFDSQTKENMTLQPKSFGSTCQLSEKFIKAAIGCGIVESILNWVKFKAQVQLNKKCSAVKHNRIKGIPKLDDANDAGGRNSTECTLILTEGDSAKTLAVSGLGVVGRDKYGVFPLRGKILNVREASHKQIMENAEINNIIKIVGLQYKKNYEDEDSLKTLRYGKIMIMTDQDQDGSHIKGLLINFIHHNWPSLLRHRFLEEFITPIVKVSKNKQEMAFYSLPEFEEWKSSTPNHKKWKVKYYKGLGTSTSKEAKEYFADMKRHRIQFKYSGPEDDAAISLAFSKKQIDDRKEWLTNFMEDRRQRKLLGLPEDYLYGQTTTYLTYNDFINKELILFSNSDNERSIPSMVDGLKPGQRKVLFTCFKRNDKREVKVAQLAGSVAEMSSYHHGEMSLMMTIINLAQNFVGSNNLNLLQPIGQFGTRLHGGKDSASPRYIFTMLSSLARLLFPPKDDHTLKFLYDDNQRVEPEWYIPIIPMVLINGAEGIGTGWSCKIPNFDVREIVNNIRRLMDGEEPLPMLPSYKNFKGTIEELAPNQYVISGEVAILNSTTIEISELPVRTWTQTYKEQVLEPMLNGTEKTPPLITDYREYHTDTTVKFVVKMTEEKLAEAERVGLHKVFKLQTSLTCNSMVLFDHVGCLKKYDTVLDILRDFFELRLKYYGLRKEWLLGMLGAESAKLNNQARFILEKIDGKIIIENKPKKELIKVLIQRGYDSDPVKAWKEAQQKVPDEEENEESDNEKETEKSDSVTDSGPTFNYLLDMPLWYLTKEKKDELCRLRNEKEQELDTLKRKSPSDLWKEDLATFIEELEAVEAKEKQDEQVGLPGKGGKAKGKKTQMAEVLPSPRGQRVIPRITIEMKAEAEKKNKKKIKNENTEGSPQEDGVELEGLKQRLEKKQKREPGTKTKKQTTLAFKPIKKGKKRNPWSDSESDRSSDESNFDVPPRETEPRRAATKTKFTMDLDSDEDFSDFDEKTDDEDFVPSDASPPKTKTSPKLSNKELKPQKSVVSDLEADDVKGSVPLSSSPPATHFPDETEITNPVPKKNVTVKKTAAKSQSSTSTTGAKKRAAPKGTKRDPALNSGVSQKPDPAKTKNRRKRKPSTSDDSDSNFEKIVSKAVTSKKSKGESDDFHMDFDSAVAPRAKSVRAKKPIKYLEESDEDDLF
Procedure, shortened: (§2)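 Human topo I or topo II (2 units) was reacted with 0.2 μg supercoiled pBR322 in 20 μl Tris-HCl pH 7.5 containing KCl, DTT, EDTA, MgCl2 and BSA, with DMSO held at 0.5%, for 30 min at 37°C. The reaction was stopped with SDS. Samples were run on 1% agarose in Tris-acetate/EDTA at 1.5 V/cm for 2-3 h and stained with ethidium bromide. Relaxation was quantified by densitometry of the supercoiled band area.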

[3] = Antiproliferative activity against human H1299 cells after 72 hrs by XTT assay; assay type: functional, cell-based; details: NCI-H1299, 72 h; procedure, shortened: as §1
[4] = tested on: Escherichia coli; assay: Binding affinity to Escherichia coli negative supercoiled pBR322 DNA at 10 uM after 12 hrs by ethidium bromide staining based agarose gel electrophoresis
Procedure, shortened: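 Negatively supercoiled pBR322 (400 ng) in TE buffer pH 8.0 was incubated with compound at 10 μM for 12 h at room temperature. Loading buffer with sarkosyl was added. Samples were run on 1% agarose at 6 V/cm for 2.5 h in TAE pH 8.5, stained with ethidium bromide and photographed under UV.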

[5] = target: DNA topoisomerase 2-alpha (Homo sapiens) (UniProt P11388); assay: Inhibition of human DNA topoisomerase 2-mediated relaxation of supercoiled pBR322 DNA at 10 uM after 30 mins by ethidium bromide staining based agarose gel electrophoresis; procedure, shortened: as §2
[6] = tested on: Huh-7; assay: Selectivity index, ratio of IC50 for human MRC5 cells to IC50 for human HuH7 cells; assay type: functional
[7] = tested on: MRC5; assay: Selectivity index, ratio of IC50 for human MRC5 cells to IC50 for human MDA-MB-231 cells; assay type: functional
[8] = tested on: MDA-MB-231; assay: Antiproliferative activity against human MDA-MB-231 cells after 72 hrs by XTT assay; assay type: functional, cell-based; details: MDA-MB-231, 72 h; procedure, shortened: as §1
[9] = target: T1, DNA topoisomerase 1 (Homo sapiens) (UniProt P11387); assay: Inhibition of human DNA topoisomerase 1-mediated relaxation of supercoiled pBR322 DNA at 100 uM after 30 mins by ethidium bromide staining based agarose gel electrophoresis; procedure, shortened: as §2
T1 sequence (whole entry): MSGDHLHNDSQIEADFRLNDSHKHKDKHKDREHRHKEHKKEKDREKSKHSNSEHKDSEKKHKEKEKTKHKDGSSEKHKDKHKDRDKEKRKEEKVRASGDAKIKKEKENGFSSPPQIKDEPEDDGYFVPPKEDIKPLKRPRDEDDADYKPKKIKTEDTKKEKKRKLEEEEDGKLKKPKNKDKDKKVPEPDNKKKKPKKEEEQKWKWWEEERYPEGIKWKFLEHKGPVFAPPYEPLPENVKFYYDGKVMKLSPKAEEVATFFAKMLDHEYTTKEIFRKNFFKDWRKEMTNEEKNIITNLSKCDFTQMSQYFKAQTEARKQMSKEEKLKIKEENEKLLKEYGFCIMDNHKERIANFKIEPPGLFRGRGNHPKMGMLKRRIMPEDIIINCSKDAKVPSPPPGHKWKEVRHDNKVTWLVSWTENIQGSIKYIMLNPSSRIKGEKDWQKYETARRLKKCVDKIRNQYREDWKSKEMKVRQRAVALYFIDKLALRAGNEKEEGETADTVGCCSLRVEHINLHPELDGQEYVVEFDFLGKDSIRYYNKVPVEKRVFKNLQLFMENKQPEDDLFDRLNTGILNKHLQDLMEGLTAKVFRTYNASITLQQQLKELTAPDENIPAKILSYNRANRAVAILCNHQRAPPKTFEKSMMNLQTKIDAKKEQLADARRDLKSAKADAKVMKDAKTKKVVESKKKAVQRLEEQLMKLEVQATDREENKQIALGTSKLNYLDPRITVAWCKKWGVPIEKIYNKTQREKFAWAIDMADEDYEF

[10] = tested on: MRC5; assay: Antiproliferative activity against human MRC5 cells after 72 hrs by XTT assay; assay type: cell-based; details: MRC5, 72 h; procedure, shortened: as §1
[11] = Antiproliferative activity against human PC3 cells after 72 hrs by XTT assay; assay type: functional, cell-based; details: PC-3, 72 h; procedure, shortened: as §1
[12] = tested on: MRC5; assay: Selectivity index, ratio of IC50 for human MRC5 cells to IC50 for human PC3 cells; assay type: functional
[13] = target: T1, DNA topoisomerase 1 (Homo sapiens); assay: Inhibition of human DNA topoisomerase 1-mediated relaxation of supercoiled pBR322 DNA at 10 uM after 30 mins by ethidium bromide staining based agarose gel electrophoresis; procedure, shortened: as §2
[14] = Selectivity index, ratio of IC50 for human MRC5 cells to IC50 for human H1299 cells; assay type: functional

Row | inhibition call (active/not active) [2] | Activity [4] | topoisomerase 2 inhibition (active/not active) [5] | IC50 [8] [µM] | topoisomerase 1 inhibition (active/inactive) [9] | inhibition [13] | SMILES | IC50 [1] [µM] | IC50 [3] [µM] | Ratio IC50 [6] | Ratio IC50 [7] | IC50 [10] [µM] | IC50 [11] [µM] | Ratio IC50 [12] | Ratio IC50 [14]
1 | Active | inactive | inactive | 6.55 | Active | Active | O=C1c2ccccc2-c2nc3c(C(=O)NCCN4CCCC4)cccc3nc21 | 8.51 | 11.2 | 0.94 | 1.22 | 7.99 | 12 | 0.67 | 0.71
2 | Active | inactive | inactive | 7.04 | Active | inactive | CN(C)CCCNC(=O)c1cccc2nc3c(nc12)-c1ccccc1C3=O | 7.7 | 7.82 | 1.18 | 1.29 | 9.07 | 10.2 | 0.89 | 1.16
3 | Active | inactive | inactive | 4.92 | Active | Active | Cl.c1ccc2c(c1)/C(=N\OCCN1CCCC1)c1nc3ccccc3nc1-2 | 6.46 | 7.03 | 2.73 | 3.59 | 17.7 | 8.51 | 2.07 | 2.51
4 | inactive | inactive | – | 10.8 | inactive | – | O/N=C\c1cccc2nc3c(nc12)-c1ccccc1/C3=N/O | 8.61 | 8.13 | 0.76 | 0.61 | 6.54 | 9.45 | 0.69 | 0.8
5 | inactive | inactive | – | > 10 | Active | inactive | CN(C)Cc1cccc2nc3c(nc12)-c1ccccc1C3=O | > 10 | > 10 | – | – | 77.8 | > 10 | – | –
6 | – | – | – | < 0.1 | – | – | CC[C@@]1(O)C(=O)OCc2c1cc1n(c2=O)Cc2cc3c(CN(C)C)c(O)ccc3nc2-1 [TOPOTECAN] | – | – | 0.49 | >42.5 | 4.25 | 9.35 | 0.45 | 0.71
7 | Active | Active | inactive | 0.9 | Active | Active | CN(C)CCCO/N=C1\c2ccccc2-c2nc3c(CN(C)C)cccc3nc21.Cl | 0.75 | 0.81 | 1.17 | 0.98 | 0.88 | 0.78 | 1.13 | 1.09
8 | – | inactive | – | > 10 | – | – | O=C1c2ccccc2-c2nc3c(C(=O)O)cccc3nc21 | > 10 | > 10 | – | – | 71.2 | > 10 | – | –
9 | inactive | inactive | – | > 10 | inactive | – | CN(C)CCCO/N=C1\c2ccccc2-c2nc3c(C(=O)O)cccc3nc21 | > 10 | > 10 | – | – | 15.1 | > 10 | – | –
10 | inactive | inactive | – | > 10 | inactive | – | O=C1c2ccccc2-c2nc3c(CN4CCOCC4)cccc3nc21 | > 10 | > 10 | – | – | 95.7 | > 10 | – | –
11 | Active | Active | Active | 1.01 | Active | Active | C(=N\OCCN1CCCC1)/c1cccc2nc3c(nc12)-c1ccccc1/C3=N\OCCN1CCCC1.Cl | 0.78 | 6.02 | 1.17 | 0.9 | 0.91 | 5.17 | 0.18 | 0.15
12 | – | inactive | – | > 10 | – | – | Cc1cccc2nc3c(nc12)-c1ccccc1C3=O | > 10 | > 10 | – | – | 87.1 | > 10 | – | –
13 | inactive | inactive | – | > 10 | inactive | – | O=C1c2ccccc2-c2nc3c(C(=O)NCCN4CCOCC4)cccc3nc21 | > 10 | > 10 | – | – | 88.6 | > 10 | – | –
14 | inactive | inactive | – | > 10 | inactive | – | O=Cc1cccc2nc3c(nc12)-c1ccccc1C3=O | > 10 | > 10 | – | – | 78.9 | > 10 | – | –
15 | inactive | inactive | – | > 10 | Active | inactive | O=C1c2ccccc2-c2nc3c(CN4CCCCC4)cccc3nc21 | > 10 | > 10 | – | – | 25.9 | > 10 | – | –
16 | Active | – | Active | – | Active | Active | COc1ccc2c(c1)/C(=N\OCCN1CCCC1)c1c-2c(O)nc2ccccc12 | – | – | – | – | – | – | – | –
17 | inactive | inactive | – | > 10 | inactive | – | O/N=C1\c2ccccc2-c2nc3ccccc3nc21 | > 10 | > 10 | – | – | 51.1 | > 10 | – | –
18 | inactive | inactive | – | > 10 | Active | inactive | O=C1c2ccccc2-c2nc3c(CN4CCCC4)cccc3nc21 | 6.98 | > 10 | 1.4 | – | 9.8 | > 10 | – | –
19 | – | inactive | – | > 10 | – | – | O=C1c2ccccc2-c2nc3ccccc3nc21 | > 10 | > 10 | – | – | 85.3 | > 10 | – | –
20 | inactive | inactive | – | > 10 | inactive | – | O=C1c2ccccc2-c2nc3c(CN4CCC(N5CCCCC5)CC4)cccc3nc21 | > 10 | > 10 | – | – | 89.7 | > 10 | – | –
